Calls of active or inactive are those of the source. The calls are words filed in the database; no cut-off is given here.
Legend:
[1] = biological target: Serine/threonine-protein kinase Chk1 (Homo sapiens) (UniProt O14757); assay: Inhibition of at CHK1 at 10 uM relative to control; values are per cent of control
[2] = biological target: EKC/KEOPS complex subunit BUD32 (Saccharomyces cerevisiae S288c) (UniProt P53323); assay: Inhibition of PiD261 at 10 uM relative to control; values are per cent of control
Sequence of EKC/KEOPS complex subunit BUD32 (Saccharomyces cerevisiae S288c) (P53323 whole entry, one chain of several): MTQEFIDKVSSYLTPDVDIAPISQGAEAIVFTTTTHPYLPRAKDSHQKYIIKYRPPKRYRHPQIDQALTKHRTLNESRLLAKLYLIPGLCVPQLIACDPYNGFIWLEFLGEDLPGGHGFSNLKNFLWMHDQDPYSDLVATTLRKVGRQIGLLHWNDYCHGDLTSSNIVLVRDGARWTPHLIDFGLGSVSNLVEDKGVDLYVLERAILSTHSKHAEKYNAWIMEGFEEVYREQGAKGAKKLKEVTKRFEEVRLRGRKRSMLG

[3] = biological target: T1, Dual specificity mitogen-activated protein kinase kinase 1 (Homo sapiens, UniProt Q02750); assay: Inhibition of MKK1
T1 sequence (Q02750 whole entry): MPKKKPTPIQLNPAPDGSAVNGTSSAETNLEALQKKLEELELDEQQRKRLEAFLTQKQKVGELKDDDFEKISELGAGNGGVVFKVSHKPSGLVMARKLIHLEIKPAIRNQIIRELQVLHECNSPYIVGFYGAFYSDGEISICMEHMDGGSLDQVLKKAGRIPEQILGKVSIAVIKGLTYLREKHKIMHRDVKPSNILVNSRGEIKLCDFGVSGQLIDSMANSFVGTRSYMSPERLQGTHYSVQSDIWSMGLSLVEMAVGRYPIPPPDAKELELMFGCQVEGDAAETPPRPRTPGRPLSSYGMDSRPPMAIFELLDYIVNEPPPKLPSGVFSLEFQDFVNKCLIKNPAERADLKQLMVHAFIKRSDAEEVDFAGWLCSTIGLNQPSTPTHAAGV

Homo sapiens [4] = organism: Homo sapiens; assay: Inhibition of PP2A at 10 uM relative to control; values are per cent of control
[5] = biological target: Mitogen-activated protein kinase 8 (Homo sapiens) (UniProt P45983); assay: Inhibition of JNK/SAPK1c at 10 uM relative to control; values are per cent of control
[6] = biological target: MAP kinase-activated protein kinase 5 (Homo sapiens) (UniProt Q8IW41); assay: Residual activity of PRAK at 10 uM relative to control
[7] = biological target: Serine/threonine-protein kinase Sgk1 (Homo sapiens) (UniProt O00141); assay: Inhibition of SGK at 10 uM relative to control; values are per cent of control
Jurkat [8] = assay: Induction of caspase activation assessed as PARP cleavage in Jurkat T cells; type: functional, cell-based; conditions: Homo sapiens
Method in brief: (§1)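 Jurkat T cells suspended at 10⁶ cells/mL in RPMI-1640 with 1% fetal calf serum, treated 14 h at 37 °C with 5 or 10 μM compound; untreated cells as control, 50 ng/mL anti-Fas as apoptotic control. Cells lysed in hypo-osmotic buffer; caspase activation read by Western blot as degradation of HS1 (full length and major fragment) and PARP.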

[9] = biological target: Tyrosine-protein kinase Lyn (Homo sapiens) (UniProt P07948); assay: Residual activity of Lyn at 10 uM relative to control
Sequence of Tyrosine-protein kinase Lyn (Homo sapiens) (P07948 2-512 limits assumed): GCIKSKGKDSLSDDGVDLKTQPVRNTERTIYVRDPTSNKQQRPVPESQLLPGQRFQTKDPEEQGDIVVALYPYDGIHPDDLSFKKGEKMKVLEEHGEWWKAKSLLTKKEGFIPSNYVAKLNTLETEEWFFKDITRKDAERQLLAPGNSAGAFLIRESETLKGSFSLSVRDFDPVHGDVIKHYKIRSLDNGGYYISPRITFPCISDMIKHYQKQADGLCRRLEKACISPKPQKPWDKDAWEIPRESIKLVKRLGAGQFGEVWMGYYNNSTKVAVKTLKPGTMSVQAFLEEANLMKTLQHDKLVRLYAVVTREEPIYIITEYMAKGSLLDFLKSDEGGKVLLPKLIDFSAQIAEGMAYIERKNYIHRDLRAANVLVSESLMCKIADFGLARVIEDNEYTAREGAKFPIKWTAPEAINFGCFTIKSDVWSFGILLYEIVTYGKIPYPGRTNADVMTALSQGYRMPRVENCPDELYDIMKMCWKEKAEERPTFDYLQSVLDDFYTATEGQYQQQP

Jurkat [10] = assay: Induction of mitochondrial depolarization in Jurkat T cells up to 10 uM; type: functional, cell-based; conditions: Homo sapiens
[11] = biological target: Protein kinase C alpha type (Homo sapiens) (UniProt P17252); assay: Inhibition of PKCalpha at 10 uM relative to control; values are per cent of control
[12] = biological target: Glycogen synthase kinase-3 beta (Homo sapiens) (UniProt P49841); assay: Inhibition of GSKbeta at 10 uM relative to control; values are per cent of control
[13] = biological target: cAMP-dependent protein kinase (PKA) (Homo sapiens) (UniProt P22694+P17612+P22612); assay: Inhibition of PKA at 10 uM relative to control; values are per cent of control
[14] = biological target: RAC-alpha serine/threonine-protein kinase (Homo sapiens) (UniProt P31749); assay: Inhibition of PKBalpha at 10 uM relative to control; values are per cent of control
[15] = biological target: Ribosomal protein S6 kinase beta-1 (Homo sapiens) (UniProt P23443); assay: Residual activity of S6K1 at 10 uM relative to control
Sequence of Ribosomal protein S6 kinase beta-1 (Homo sapiens) (P23443 whole entry, looked up): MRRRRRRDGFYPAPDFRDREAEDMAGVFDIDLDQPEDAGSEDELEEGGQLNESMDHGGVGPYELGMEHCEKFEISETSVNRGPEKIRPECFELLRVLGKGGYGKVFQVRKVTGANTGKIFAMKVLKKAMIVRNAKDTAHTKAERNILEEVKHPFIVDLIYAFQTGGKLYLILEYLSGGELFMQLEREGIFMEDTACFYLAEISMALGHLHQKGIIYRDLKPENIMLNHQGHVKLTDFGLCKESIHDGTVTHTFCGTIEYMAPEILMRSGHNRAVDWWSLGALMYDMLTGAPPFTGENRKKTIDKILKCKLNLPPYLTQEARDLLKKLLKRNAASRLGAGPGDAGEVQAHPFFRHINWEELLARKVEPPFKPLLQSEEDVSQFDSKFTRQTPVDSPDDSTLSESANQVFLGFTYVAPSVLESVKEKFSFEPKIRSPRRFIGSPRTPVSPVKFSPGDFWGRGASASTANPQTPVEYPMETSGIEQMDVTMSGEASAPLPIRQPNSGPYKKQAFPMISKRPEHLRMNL

[16] = biological target: AMP-activated protein kinase (AMPK) alpha-1/beta-1/gamma-1 (Homo sapiens) (UniProt P54619+Q9Y478+Q13131); assay: Inhibition of AMPK at 10 uM relative to control; values are per cent of control
Jurkat [17] = assay: Inhibition of cell viability in Jurkat T cells after 24 hrs by MTT method; type: functional, cell-based; conditions: Homo sapiens
Method in brief: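 Human Jurkat T-leukemia cells, grown in RPMI-1640 with 10% FCS, were resuspended at 10⁶ cells/mL in medium with 1% FCS. They were exposed to increasing compound concentrations for 24 h at 37 °C. Controls received DMSO (0.5% v/v), set as 100% viability. Viability was read by MTT. Values are means ± SEM of three separate experiments; DC50 was taken as the concentration halving viability.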

[18] = biological target: T2, Dual specificity tyrosine-phosphorylation-regulated kinase 1A (Homo sapiens, UniProt Q13627); assay: Inhibition of DYRK1A
[19] = biological target: Ribosomal protein S6 kinase alpha-5 (Homo sapiens) (UniProt O75582); assay: Residual activity of MSK1 at 10 uM relative to control
[20] = biological target: T3, Ribosomal protein S6 kinase alpha-1 (Homo sapiens, UniProt Q15418); assay: Inhibition of MAPKAPK1a
T3 sequence (Q15418 whole entry): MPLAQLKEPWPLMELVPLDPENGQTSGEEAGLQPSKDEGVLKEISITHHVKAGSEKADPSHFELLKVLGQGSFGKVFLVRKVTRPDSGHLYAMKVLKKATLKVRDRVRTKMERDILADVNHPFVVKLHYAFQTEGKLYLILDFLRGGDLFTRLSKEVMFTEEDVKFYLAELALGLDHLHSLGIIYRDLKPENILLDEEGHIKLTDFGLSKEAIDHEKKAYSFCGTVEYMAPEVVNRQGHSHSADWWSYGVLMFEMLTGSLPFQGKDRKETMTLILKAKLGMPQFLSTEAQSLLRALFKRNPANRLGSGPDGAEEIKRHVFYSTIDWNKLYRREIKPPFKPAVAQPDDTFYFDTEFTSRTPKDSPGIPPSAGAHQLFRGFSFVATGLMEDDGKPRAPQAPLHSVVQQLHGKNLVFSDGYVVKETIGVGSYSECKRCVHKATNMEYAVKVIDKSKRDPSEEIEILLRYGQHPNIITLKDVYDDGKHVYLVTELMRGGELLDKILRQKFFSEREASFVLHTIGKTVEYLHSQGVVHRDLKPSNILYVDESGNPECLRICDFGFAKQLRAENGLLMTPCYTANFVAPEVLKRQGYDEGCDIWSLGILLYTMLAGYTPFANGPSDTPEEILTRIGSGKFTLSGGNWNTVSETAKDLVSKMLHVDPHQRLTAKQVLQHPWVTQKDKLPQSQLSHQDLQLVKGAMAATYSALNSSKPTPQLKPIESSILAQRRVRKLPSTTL

[21] = biological target: Mitogen-activated protein kinase 13 (Homo sapiens) (UniProt O15264); assay: Residual activity of SAPK4/p38delta at 10 uM relative to control
Homo sapiens [22] = organism: Homo sapiens; assay: Inhibition of phosphorylase kinase at 10 uM relative to control
Jurkat [23] = assay: Induction of caspase activation assessed as HS1 protein cleavage in Jurkat T cells; type: functional, cell-based; conditions: Homo sapiens
Method in brief: as §1

[24] = biological target: T2, Dual specificity tyrosine-phosphorylation-regulated kinase 1A; assay: Inhibition of DYRK1A at 10 uM relative to control; values are per cent of control
[25] = biological target: Casein kinase I (Homo sapiens) (UniProt Q9HCP0+P78368+P48730+P49674+P48729); assay: Residual activity of CK1 at 10 uM relative to control
[26] = biological target: Serine/threonine-protein kinase Sgk1 (Homo sapiens, UniProt O00141); assay: Inhibition of SGK
[27] = biological target: Tyrosine-protein kinase Lck (Homo sapiens) (UniProt P06239); assay: Inhibition of Lck at 10 uM relative to control; values are per cent of control
[28] = biological target: Tyrosine-protein kinase SYK (Rattus norvegicus) (UniProt Q64725); assay: Residual activity of Syk at 10 uM relative to control
Sequence of Tyrosine-protein kinase SYK (Rattus norvegicus) (Q64725 whole entry, looked up): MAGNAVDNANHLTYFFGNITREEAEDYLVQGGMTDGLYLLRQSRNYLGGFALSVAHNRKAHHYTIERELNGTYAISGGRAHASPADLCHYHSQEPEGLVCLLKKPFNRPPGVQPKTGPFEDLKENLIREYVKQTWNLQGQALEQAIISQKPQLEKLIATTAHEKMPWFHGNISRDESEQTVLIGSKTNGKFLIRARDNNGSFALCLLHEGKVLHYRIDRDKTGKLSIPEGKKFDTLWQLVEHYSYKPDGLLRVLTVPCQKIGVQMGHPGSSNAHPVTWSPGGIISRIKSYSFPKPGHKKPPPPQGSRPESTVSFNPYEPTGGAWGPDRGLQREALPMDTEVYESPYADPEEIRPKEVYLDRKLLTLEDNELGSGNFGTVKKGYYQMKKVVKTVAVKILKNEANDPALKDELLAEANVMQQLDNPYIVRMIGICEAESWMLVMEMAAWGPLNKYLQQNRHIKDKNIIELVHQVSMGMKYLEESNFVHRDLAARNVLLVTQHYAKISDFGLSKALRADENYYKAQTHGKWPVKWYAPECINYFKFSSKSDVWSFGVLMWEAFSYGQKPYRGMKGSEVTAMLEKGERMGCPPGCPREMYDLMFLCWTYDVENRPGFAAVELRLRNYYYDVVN

[29] = biological target: 3-phosphoinositide-dependent protein kinase 1 (Homo sapiens) (UniProt O15530); assay: Inhibition of PDK1 at 10 uM relative to control; values are per cent of control
Sequence of 3-phosphoinositide-dependent protein kinase 1 (Homo sapiens) (O15530 whole entry): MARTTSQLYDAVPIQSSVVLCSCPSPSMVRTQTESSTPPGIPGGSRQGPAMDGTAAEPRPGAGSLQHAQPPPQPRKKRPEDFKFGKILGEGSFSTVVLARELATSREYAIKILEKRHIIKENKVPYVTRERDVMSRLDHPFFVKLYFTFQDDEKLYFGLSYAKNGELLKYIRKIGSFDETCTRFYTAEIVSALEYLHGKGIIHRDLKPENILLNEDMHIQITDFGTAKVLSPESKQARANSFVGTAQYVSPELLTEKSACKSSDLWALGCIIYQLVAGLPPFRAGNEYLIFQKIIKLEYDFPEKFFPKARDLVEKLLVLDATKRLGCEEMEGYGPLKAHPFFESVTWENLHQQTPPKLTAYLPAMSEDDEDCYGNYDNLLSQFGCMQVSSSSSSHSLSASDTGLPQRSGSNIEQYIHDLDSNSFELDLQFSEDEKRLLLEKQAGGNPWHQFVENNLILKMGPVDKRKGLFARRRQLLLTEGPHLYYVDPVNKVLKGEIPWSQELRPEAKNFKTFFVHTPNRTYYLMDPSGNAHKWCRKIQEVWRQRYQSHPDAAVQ

[30] = biological target: MAP kinase-activated protein kinase 2 (Homo sapiens) (UniProt P49137); assay: Inhibition of MAPKAPK2 at 10 uM relative to control; values are per cent of control
Sequence of MAP kinase-activated protein kinase 2 (Homo sapiens) (P49137 whole entry, looked up): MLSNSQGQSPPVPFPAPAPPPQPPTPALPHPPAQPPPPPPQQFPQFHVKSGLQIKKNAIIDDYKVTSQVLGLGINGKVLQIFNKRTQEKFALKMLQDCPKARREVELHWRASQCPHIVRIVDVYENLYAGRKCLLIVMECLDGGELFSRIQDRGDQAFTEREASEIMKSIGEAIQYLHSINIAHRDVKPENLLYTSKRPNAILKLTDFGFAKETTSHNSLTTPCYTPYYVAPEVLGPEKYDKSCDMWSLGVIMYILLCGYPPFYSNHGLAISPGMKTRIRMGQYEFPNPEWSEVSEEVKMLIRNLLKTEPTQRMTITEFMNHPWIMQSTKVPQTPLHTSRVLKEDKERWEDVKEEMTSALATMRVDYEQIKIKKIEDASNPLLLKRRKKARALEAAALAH

[31] = biological target: Mitogen-activated protein kinase 11 (Homo sapiens) (UniProt Q15759); assay: Inhibition of SAPK2b/p38--beta-2 at 10 uM relative to control; values are per cent of control
Sequence of Mitogen-activated protein kinase 11 (Homo sapiens) (Q15759 whole entry): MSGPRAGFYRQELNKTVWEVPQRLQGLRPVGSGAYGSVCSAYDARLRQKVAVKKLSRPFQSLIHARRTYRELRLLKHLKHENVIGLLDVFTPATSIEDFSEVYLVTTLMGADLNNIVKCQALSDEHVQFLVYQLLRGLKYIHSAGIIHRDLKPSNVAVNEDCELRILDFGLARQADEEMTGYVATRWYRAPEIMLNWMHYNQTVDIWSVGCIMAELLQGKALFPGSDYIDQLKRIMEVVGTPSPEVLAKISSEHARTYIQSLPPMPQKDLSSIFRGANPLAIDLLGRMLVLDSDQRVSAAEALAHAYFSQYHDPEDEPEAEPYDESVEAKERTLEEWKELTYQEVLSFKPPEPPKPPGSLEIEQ

[32] = biological target: Rho-associated protein kinase 2 (Homo sapiens) (UniProt O75116); assay: Inhibition of ROCK2 at 10 uM relative to control; values are per cent of control
[33] = biological target: Mitogen-activated protein kinase 1 (Homo sapiens) (UniProt P28482); assay: Inhibition of MAPK2/ERK2 at 10 uM relative to control; values are per cent of control
[34] = biological target: Mitogen-activated protein kinase 12 (Homo sapiens) (UniProt P53778); assay: Residual activity of SAPK3/p38gamma relative to control
[35] = biological target: Cyclin-dependent kinase 2/cyclin A (Homo sapiens, UniProt P24941); assay: Inhibition of CDK2/Cyclin A; type: protein-complex assay
[36] = biological target: Mitogen-activated protein kinase 14 (Homo sapiens) (UniProt Q16539); assay: Inhibition of SAPK2a/p38 at 10 uM relative to control; values are per cent of control
[37] = biological target: T3, Ribosomal protein S6 kinase alpha-1; assay: Residual activity of MAPKAPK1a at 10 uM relative to control
[38] = biological target: T1, Dual specificity mitogen-activated protein kinase kinase 1; assay: Inhibition of MKK1 at 10 uM relative to control; values are per cent of control

Sequence of Serine/threonine-protein kinase Chk1 (Homo sapiens) (O14757 whole entry): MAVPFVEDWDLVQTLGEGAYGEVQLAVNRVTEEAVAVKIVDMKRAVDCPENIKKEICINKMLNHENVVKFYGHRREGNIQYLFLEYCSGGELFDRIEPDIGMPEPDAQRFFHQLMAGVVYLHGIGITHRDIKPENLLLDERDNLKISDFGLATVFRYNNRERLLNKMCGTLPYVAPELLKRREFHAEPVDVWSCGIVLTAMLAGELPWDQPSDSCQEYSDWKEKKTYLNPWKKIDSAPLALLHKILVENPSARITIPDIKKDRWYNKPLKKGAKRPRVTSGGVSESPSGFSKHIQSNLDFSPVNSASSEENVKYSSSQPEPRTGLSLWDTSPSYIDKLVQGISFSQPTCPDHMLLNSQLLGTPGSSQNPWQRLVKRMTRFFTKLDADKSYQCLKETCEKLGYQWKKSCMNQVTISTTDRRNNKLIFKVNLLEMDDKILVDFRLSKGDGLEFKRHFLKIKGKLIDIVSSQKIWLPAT

CN(C)c1nc2c(Br)c(Br)c(Br)c(Br)c2[nH]1
residual activity [1]: 81% | residual activity [2]: 97% | IC50 [3]: 10.5 µM | residual activity (Homo sapiens [4]): 67% | residual activity [5]: 97% | residual activity [6]: 77% | residual activity [7]: 29% | Activity (Jurkat [8]): Active | residual activity [9]: 91% | Activity (Jurkat [10]): inactive | residual activity [11]: 95% | residual activity [12]: 103% | residual activity [13]: 80% | residual activity [14]: 96% | residual activity [15]: 65% | residual activity [16]: 73% | DC50 (Jurkat [17]): 2.7 µM | IC50 [18]: 0.12 µM | residual activity [19]: 73% | IC50 [20]: 10.3 µM | residual activity [21]: 109% | residual activity (Homo sapiens [22]): 41% | Activity (Jurkat [23]): Active | residual activity [24]: 2% | residual activity [25]: 87% | IC50 [26]: 3.57 µM | residual activity [27]: 104% | residual activity [28]: 103% | residual activity [29]: 112% | residual activity [30]: 101% | residual activity [31]: 65% | residual activity [32]: 69% | residual activity [33]: 77% | residual activity [34]: 88% | IC50 [35]: 2.38 µM | residual activity [36]: 85% | residual activity [37]: 52% | residual activity [38]: 53%
